Results published in article PMC9179932 (Nature chemical biology, 2022).

What was measured:
[1] = molecular target: T1, prolidase (PEPD) (Homo sapiens, UniProt P12955); assay: Prolidase activity; type: biochemical; settings: dose-dependent
T1 sequence (P12955 1-493): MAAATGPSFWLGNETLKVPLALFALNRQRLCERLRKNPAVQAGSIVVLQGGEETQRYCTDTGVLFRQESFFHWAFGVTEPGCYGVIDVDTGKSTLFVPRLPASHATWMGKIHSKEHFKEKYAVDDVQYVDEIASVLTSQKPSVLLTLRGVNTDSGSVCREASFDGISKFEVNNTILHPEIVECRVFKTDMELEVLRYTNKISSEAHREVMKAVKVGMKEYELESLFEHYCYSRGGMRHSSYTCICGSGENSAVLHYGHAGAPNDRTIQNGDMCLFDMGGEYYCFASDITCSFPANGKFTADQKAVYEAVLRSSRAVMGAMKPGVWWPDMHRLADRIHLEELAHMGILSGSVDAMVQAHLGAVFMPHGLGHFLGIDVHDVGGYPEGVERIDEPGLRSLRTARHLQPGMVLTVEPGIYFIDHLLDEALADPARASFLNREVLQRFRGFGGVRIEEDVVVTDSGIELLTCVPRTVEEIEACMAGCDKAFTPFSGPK
In short: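 THP-1 lysates are normalised to 5 mg ml−1 and incubated with Ala-Pro dipeptide (40 μM final) and test compound at varying doses. Released alanine is quantified as increasing resorufin fluorescence (535/587 nm) at 25 °C using an L-alanine detection kit.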

[2] = molecular target: NPEPPS (Homo sapiens, UniProt P55786); assay: CETSA in HEK 293T lysates; type: binding; settings: 10 μM
In short: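 HEK 293T cells homogenised by sonication; debris cleared at 10,000g for 10 min. Clarified lysate incubated 30 min with test compound, then heated 30 min at a series of set temperatures between 38.7 and 70.9 °C. Aggregates pelleted at 18,000g for 20 min; soluble target in supernatant detected by immunoblotting.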

[3] = molecular target: T2, PEPD (Homo sapiens, UniProt P12955); assay: CETSA in HEK 293T lysates; type: binding; settings: 10 μM
T2 sequence (P12955 1-493): T1 sequence (P12955 1-493)
In short: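 HEK 293T cells are sonicated and cleared at 10,000g for 10 min. Clarified lysate is incubated with test compound (10 μM) for 30 min, then heated for 30 min at a temperature series. Aggregates are pelleted at 18,000g for 20 min, and the soluble supernatant is immunoblotted for the target.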

[4] = molecular target: recombinant DPP9 (Homo sapiens, UniProt Q86TI2); assay: AP-AMC-based DPP9 substrate assay; type: biochemical; settings: Supplementary Table 1
In short: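 Recombinant DPP9 (1 nM) is dispensed into 384-well plates and test compound is added by pintool over a concentration series. Reaction starts with 25 μM AP-AMC. Cleavage is read as rising fluorescence (ex/em 380/460 nm) at 25 °C for 30 min.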

[5] = molecular target: T2, PEPD; assay: CETSA in THP-1 cell lysates; type: binding; settings: 0.5, 5 μM
In short: (§1)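 THP-1 (Cas9) cell lysate is made by sonication and cleared at 10,000g for 10 min. It is exposed to test compound (0.5 or 5 μM) for 30 min, then heated 30 min at 40.6, 50.8, 60.1 or 70.9 °C. After spinning at 18,000g for 20 min, the soluble fraction is immunoblotted.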

[6] = molecular target: T3, XPNPEP1 (Homo sapiens, UniProt Q9NQW7); assay: CETSA in THP-1 cell lysates; type: binding; settings: 0.5, 5 μM
In short: as §1
Target sequence in this assay (Q9NQW7 whole entry): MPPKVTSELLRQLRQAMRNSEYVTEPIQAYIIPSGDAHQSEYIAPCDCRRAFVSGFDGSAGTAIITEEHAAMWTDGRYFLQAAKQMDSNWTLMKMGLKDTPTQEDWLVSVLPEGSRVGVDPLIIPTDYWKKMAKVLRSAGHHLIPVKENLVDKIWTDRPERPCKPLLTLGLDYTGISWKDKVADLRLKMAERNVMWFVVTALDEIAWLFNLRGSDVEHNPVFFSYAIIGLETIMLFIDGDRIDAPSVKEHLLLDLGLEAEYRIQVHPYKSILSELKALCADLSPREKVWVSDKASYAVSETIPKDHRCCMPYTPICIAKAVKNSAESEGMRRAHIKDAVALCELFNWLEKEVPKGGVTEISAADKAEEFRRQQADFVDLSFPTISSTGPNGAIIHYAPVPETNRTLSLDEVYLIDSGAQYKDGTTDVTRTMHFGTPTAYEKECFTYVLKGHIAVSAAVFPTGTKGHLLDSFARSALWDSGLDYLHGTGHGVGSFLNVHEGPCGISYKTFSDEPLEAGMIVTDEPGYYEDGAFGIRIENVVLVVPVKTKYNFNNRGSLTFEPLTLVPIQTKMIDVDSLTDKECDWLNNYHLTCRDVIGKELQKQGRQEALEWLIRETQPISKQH

[7] = molecular target: T4, XPNPEP3 (Homo sapiens, UniProt Q9NQH7); assay: XPNPEP3 enzymatic assay; type: biochemical; settings: Supplementary Table 2
In short: (§2)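 Enzymes are XPNPEP1 recombinant at 3.5 nM, or XPNPEP3 FLAG-immunoprecipitated after 48 h overexpression in HEK 293T. Each is treated with graded doses of test compound. H-Lys(abz)-Pro-Pro-pNA is added at 100 μM final, and fluorescence (ex/em 320/410 nm) is monitored for 30 min.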

[8] = system: bestatin-sensitive aminopeptidases; assay: Recombinant aminopeptidase AMC reporter assays; type: biochemical; settings: Supplementary Table 1
In short: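 Recombinant enzymes are incubated with test compound over a concentration range, then AMC substrate is added. Enzyme and substrate pairs: RNPEP 1.4 nM with 200 μM R-AMC; DPP3 0.6 nM with 100 μM RR-AMC; LTA4H 114.3 nM with 400 μM R-AMC; NPEPPS 1 nM with 10 μM L-AMC; ANPEP 1.2 nM with 100 μM A-AMC. Fluorescence (380/460 nm) is recorded at 25 °C for 30 min.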

[9] = molecular target: NLRP1–DPP9 interaction (Homo sapiens, UniProt Q86TI2); assay: DPP9 displacement from FLAG-NLRP1 on anti-FLAG beads; type: binding; settings: VbP 10 μM; VP dipeptide 0.5, 5 mM; CQ31, CQ04 10 μM
[10] = molecular target: T3, XPNPEP1; assay: XPNPEP1 enzymatic assay; type: biochemical; settings: Supplementary Table 2
In short: as §2
Target sequence in this assay (Q9NQW7 whole entry, species assumed): as the sequence (Q9NQW7 whole entry) above

[11] = molecular target: T2, PEPD; assay: PEPD assay; type: biochemical
In short: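 His-tagged human PEPD is expressed in E. coli Rosetta DE3 (IPTG, 4 h, 37 °C) and purified on TALON resin. Enzyme at 50 nM is mixed with Ala-Pro (40 μM final) and test compound. Liberated alanine is measured fluorometrically (resorufin, ex/em 535/587 nm) at 25 °C with an L-alanine assay kit.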

[12] = molecular target: T4, XPNPEP3; assay: CETSA in THP-1 cell lysates; type: binding
In short: as §1

[13] = system: MV4;11 cells; assay: MV4; type: cell-based; settings: 24 h, CTG

Sequence of recombinant DPP9 (Q86TI2 whole entry, species assumed): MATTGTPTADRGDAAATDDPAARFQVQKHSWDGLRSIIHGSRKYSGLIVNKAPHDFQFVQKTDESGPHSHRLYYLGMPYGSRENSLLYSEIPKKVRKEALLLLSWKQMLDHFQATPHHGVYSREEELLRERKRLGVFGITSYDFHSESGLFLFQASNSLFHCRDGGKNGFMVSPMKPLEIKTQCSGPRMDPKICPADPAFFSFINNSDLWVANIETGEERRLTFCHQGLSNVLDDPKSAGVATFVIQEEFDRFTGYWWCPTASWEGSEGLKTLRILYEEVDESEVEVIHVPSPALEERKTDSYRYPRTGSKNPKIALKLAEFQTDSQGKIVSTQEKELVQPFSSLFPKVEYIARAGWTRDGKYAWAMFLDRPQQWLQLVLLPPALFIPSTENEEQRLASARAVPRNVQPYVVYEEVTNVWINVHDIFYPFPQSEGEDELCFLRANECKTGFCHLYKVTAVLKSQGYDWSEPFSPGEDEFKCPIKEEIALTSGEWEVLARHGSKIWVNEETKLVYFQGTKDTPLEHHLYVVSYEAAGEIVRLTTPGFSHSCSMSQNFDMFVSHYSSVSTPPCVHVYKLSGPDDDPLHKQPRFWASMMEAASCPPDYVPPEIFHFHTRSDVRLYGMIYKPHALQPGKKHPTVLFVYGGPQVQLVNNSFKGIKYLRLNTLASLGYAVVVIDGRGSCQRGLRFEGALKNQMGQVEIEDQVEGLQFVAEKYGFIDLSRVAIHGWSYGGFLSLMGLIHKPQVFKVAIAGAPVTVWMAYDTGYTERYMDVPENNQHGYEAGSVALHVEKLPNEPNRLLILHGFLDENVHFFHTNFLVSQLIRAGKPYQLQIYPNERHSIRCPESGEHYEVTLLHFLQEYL
Sequence of NLRP1–DPP9 interaction (Q86TI2 whole entry): as the sequence (Q86TI2 whole entry, species assumed) above
Sequence of NPEPPS (P55786 whole entry): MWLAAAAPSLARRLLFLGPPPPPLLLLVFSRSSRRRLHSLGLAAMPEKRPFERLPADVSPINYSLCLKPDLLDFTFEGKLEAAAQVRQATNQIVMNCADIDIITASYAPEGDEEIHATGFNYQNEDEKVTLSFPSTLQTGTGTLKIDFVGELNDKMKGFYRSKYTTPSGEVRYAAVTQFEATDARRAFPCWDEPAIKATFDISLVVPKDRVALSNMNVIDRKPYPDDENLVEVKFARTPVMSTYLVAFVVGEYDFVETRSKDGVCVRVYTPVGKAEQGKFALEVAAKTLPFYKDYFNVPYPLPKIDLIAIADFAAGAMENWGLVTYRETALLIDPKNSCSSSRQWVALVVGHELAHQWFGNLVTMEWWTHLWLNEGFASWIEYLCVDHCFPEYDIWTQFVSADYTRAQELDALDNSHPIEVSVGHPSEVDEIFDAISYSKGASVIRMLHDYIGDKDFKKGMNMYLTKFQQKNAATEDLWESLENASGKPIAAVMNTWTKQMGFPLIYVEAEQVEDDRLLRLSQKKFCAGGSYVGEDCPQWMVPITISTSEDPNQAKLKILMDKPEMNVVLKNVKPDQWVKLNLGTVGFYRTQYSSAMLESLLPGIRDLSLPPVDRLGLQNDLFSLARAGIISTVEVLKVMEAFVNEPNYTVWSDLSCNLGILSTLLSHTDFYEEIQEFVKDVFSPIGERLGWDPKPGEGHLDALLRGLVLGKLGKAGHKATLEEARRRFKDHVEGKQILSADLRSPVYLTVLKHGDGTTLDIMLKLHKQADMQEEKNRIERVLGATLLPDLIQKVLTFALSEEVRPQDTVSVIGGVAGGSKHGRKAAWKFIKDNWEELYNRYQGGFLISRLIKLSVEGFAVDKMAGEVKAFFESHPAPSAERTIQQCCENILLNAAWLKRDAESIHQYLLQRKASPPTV

prolidase activity (Ala-Pro dipeptide cleavage) in THP-1 cell lysates [1]: completely blocked prolidase activity | thermal stabilization of PEPD [3]: stabilized PEPD | direct DPP9 (DPP8/9) inhibition [4]: did not inhibit | thermal stabilization of PEPD [5]: stabilize both PEPD and XPNPEP1 | thermal stabilization of XPNPEP1 [6]: stabilize both PEPD and XPNPEP1 | inhibition of XPNPEP3 in an enzymatic assay [7]: inhibited XPNPEP3 | inhibition of bestatin-sensitive aminopeptidases [8]: did not inhibit | inhibition of XPNPEP1 enzymatic activity [10]: inhibits XPNPEP1 enzymatic activity | IC50 [11]: 160 nM | thermal stabilization of XPNPEP3 [12]: slightly stabilized XPNPEP3
Compound: CC(C)C[C@@H](N)C(O)C(=O)N1CCC[C@H]1C(=O)O (stereo partly drawn) [CQ04, (2S,3R)-3-amino-2-hydroxy-5-methyl-hexanoyl-proline]
thermal stabilization of NPEPPS [2]: nor the bestatin-sensitive aminopeptidase NPEPPS | disruption of NLRP1–DPP9 interaction (DPP9 elution) [9]: had no impact on the NLRP1 ternary complex | cytotoxicity in CASP1−/− MV4;11 cells ([13]; CASP1−/−): not cytotoxic | cytotoxicity in WT MV4;11 cells ([13]; WT): not cytotoxic
